Measured values as given in ChEMBL document CHEMBL3286350, “Aplysinellamides A-C, bromotyrosine-derived metabolites from an Australian Aplysinella sp. marine sponge” (2014).
The source made the active and inactive calls. No cut-off for these calls is given here.

Experiments:
CCF-STTG1 [1] = assay: Induction of apolipoprotein E secretion from human CCF-STTG1 cells up to 40 uM after 96 hrs by ELISA; format: functional, cell-based
Procedure, shortened: (§1)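 Human CCF-STTG1 astrocytoma cells were incubated with test compounds at concentrations of up to 40 μM for 96 h, and apolipoprotein E secretion was then measured. The assay was also applied to fractions.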

CCF-STTG1 [2] = assay: Induction of apolipoprotein E secretion from human CCF-STTG1 cells at 30 uM after 96 hrs by ELISA relative to control; format: functional; procedure, shortened: as §1

Compound | Activity (CCF-STTG1 [1]) | fold change (FC) (CCF-STTG1 [2])
CN(C)CCCOc1c(Br)cc(CC[N+](C)(C)O)cc1Br | inactive | 
CN(C)CCc1cc(Br)c(O)c(Br)c1 | inactive | 
COc1ccc(CC(C(=O)O)[N+](C)(C)C)cc1Br (stereo not given) | inactive | 
COc1ccc(C[C@H](N)C(=O)NCCc2cc(Br)c(OCCCN(C)C)c(Br)c2)cc1Br | inactive | 
COc1ccc(/C=C/C(=O)NCCCC[C@@H](N)C(=O)O)cc1Br | inactive | 
CN(C)CCCOc1c(Br)cc(CCN(C)C)cc1Br [APLYSAMINE] |  | 2
COc1c(Br)cc(C(=O)O)cc1Br | inactive | 
COc1ccc(/C=C/C(=O)NCCCCC(=O)O)cc1Br | inactive | 
COc1c(Br)cc(/C=C/C(=O)NCCCC[C@@H](N)C(=O)O)cc1Br | inactive | 
CNCCc1cc(Br)c(OCCCN(C)C)c(Br)c1 | inactive | 
